{
  "source": "paper PMC4017091",
  "about": "(Bioorganic & medicinal chemistry, 2013)",
  "key": {"[1]": {"target": "T1, human 5-LOX (Homo sapiens, UniProt P09917)", "T1 sequence (P09917 1-674)": "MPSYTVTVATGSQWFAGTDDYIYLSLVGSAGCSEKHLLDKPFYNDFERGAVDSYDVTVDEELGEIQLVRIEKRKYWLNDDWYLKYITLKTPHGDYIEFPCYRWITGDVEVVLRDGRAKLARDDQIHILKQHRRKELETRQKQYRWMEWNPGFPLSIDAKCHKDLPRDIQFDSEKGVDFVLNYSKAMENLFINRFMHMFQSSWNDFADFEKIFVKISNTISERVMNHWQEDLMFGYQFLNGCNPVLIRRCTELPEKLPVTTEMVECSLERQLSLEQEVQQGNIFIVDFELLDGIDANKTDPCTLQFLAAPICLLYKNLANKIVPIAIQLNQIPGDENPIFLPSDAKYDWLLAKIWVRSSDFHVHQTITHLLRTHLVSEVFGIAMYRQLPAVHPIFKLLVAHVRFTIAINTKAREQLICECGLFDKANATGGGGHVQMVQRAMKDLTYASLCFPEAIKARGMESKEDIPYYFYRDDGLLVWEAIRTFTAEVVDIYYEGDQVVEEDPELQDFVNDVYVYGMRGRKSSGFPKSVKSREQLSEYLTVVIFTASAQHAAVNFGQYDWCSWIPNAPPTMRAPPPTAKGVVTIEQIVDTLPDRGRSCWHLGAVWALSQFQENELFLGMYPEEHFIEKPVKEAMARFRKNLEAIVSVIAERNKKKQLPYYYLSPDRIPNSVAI", "test": "Human 5-LOX inhibition screening UV assay", "assay_type": "biochemical", "details": "50 μM compound; 100 μM linoleic acid substrate; 10 min pre-incubation", "procedure,_shortened": "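Human 5-LOX was diluted 1:4000 in 50 mM Tris pH 7.5 with 2 mM EDTA and 2 mM CaCl2, plus ATP (2 mM stock). It was pre-incubated 10 min at room temperature with test compound diluted from DMSO stock, or a DMSO-only control. Linoleic acid (20 mM ethanolic stock) was added, and HPOD conjugated diene formation was followed at 234 nm over 20 min. Residual activity was taken relative to the control. Three independent experiments; mean with SD.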"}, "[2]": {"target": "T2, COX-2 (human recombinant) (Homo sapiens, UniProt P35354)", "T2 sequence (P35354 18-604)": "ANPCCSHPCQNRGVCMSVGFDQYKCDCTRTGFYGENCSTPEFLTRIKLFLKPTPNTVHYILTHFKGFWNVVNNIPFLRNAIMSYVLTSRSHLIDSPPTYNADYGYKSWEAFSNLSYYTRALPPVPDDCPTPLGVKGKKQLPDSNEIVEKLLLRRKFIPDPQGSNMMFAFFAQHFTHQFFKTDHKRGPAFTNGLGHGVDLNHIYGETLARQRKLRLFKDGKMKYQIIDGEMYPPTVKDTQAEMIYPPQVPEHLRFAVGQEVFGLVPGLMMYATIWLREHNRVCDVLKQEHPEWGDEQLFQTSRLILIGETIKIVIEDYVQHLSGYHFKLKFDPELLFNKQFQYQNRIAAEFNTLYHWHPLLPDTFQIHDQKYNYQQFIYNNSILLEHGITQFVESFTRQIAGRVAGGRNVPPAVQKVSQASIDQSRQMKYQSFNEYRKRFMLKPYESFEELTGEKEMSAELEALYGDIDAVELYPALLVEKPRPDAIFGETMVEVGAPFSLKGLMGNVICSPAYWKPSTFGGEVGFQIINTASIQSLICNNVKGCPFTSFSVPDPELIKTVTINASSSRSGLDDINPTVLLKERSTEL", "test": "COX-2 inhibition screening assay", "assay_type": "biochemical", "details": "50 μM compound; 2 mM arachidonic acid substrate", "procedure,_shortened": "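Human recombinant COX-2 was diluted 1:1000 in 0.1 M Tris pH 8.0 with hematin. It was pre-incubated 5 min at room temperature with test compound from a 1.1 mM DMSO solution, or DMSO for the positive control. Freshly made TMPD and then arachidonic acid were added, with no arachidonic acid in negative controls. After 5 more min at room temperature, TMPD oxidation was read at 550 nm. Triplicate; mean with SD.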"}, "[3]": {"system": "soybean lipoxygenase-1 (SLO-1)", "details": "cited from earlier work"}, "[4]": {"system": "potato 5-lipoxygenase", "details": "cited from earlier work"}, "[5]": {"target": "T1, human 5-LOX", "test": "Michaelis-Menten enzyme kinetics of human 5-LOX versus ATP or linoleic acid", "assay_type": "biochemical", "details": "for type of modulation versus linoleic acid: varied linoleic acid"}, "[6]": {"target": "T3, h-5-LOX (Homo sapiens, UniProt P09917)", "T3 sequence (P09917 1-674)": "T1 sequence (P09917 1-674)", "test": "h-5-LOX activity with arachidonic acid as substrate", "assay_type": "biochemical", "details": "50 μM compound; 100 μM arachidonic acid"}, "[7]": {"details": "linoleic acid conversion, non-essential activation model"}},
  "note": "Entries after “also recorded” stand apart in the source; their conditions may differ.",
  "data": [
    {"smiles": "CCCCCCCCCCCCCCCc1cccc(O)c1C(=O)O", "note": "[Compound 14, Anacardic acid, reference compound]", "values": [
      {"measurement": "effect on h-5-LOX activity (in words)", "setting": "[1]", "value": "little inhibition"},
      {"measurement": "effect on COX-2 activity (in words)", "setting": "[2]", "value": "little inhibition"}
    ]},
    {"smiles": "CCCCCCCCCCc1cccc(O)c1C(=O)O", "note": "[Compound 15]", "values": [
      {"measurement": "effect on h-5-LOX activity (in words)", "setting": "[1]", "value": "little inhibition"},
      {"measurement": "effect on COX-2 activity (in words)", "setting": "[2]", "value": "little inhibition"}
    ]},
    {"smiles": "CCCCCc1cccc(O)c1C(=O)O", "note": "[Compound 16]", "values": [
      {"measurement": "effect on h-5-LOX activity (in words)", "setting": "[1]", "value": "little inhibition"},
      {"measurement": "effect on COX-2 activity (in words)", "setting": "[2]", "value": "little inhibition"}
    ]},
    {"smiles": "CCCCCCCCCCCCCCCc1cc(O)cc(O)c1C(=O)O", "note": "[Compound 17]", "values": [
      {"measurement": "effect on h-5-LOX activity (in words)", "setting": "[1]", "value": "slight improvement in the inhibitory potency"}
    ]},
    {"smiles": "CCCCCCCc1ccc(CCc2cc(O)cc(O)c2C(=O)O)cc1", "note": "[Compound 19]", "values": [
      {"measurement": "effect on soybean lipoxygenase-1 (SLO-1)", "setting": "[3]", "value": "allosteric inhibitor"}
    ]},
    {"smiles": "CCCCCCCCCCCCCCOc1cccc(O)c1C(=O)O", "note": "[Compound 21]", "values": [
      {"measurement": "effect on h-5-LOX activity (in words)", "setting": "[1]", "value": "neither inhibition nor activation"},
      {"measurement": "effect on potato 5-LOX", "setting": "[4]", "value": "strong activation; also recorded: allosteric activator"}
    ]},
    {"smiles": "CCCCCOc1ccc(COc2cccc(O)c2C(=O)[O-])cc1.[K+]", "note": "[Compound 23a, potassium 2-hydroxy-6-((4-(pentyloxy)benzyl)oxy)benzoate]", "values": [
      {"measurement": "α (change in the affinity of substrate binding)", "setting": "[5]; [7]", "value": 0.0438},
      {"measurement": "β (change in the catalytic constant)", "setting": "[5]; [7]", "value": 1.76},
      {"measurement": "type of modulation versus ATP", "setting": "[5]; varied ATP, 100 μM linoleic acid", "value": "non-competitive activation"},
      {"measurement": "type of modulation versus linoleic acid", "setting": "[5]; 100 μM ATP", "value": "non-essential mixed type activation"},
      {"measurement": "activation of linoleic acid conversion versus compound concentration", "setting": "[5]; various concentrations of compound, linoleic acid substrate", "value": "concentration dependent activation"},
      {"measurement": "Vmax^app", "setting": "[5]; versus ATP, 12.5 μM 23a, 100 μM linoleic acid", "value": "0.3861 ± 0.0073", "unit": "µM/s"},
      {"measurement": "Vmax^app", "setting": "[5]; versus ATP, 25 μM 23a, 100 μM linoleic acid", "value": "0.5236 ± 0.0137", "unit": "µM/s"},
      {"measurement": "Vmax^app", "setting": "[5]; versus linoleic acid, 12.5 μM 23a, 100 μM ATP", "value": "2.39 ± 0.07", "unit": "µM/s"},
      {"measurement": "Vmax^app", "setting": "[5]; versus linoleic acid, 25 μM 23a, 100 μM ATP", "value": "2.70 ± 0.05", "unit": "µM/s"},
      {"measurement": "effect on h-5-LOX activity (in words)", "setting": "[1]", "value": "strong activation"},
      {"measurement": "modulation of h-5-LOX activity toward arachidonic acid", "setting": "[6]", "value": "no modulation; also recorded: no effect"}
    ]},
    {"smiles": "CCCCCCCOc1ccc(COc2cccc(O)c2C(=O)[O-])cc1.[K+]", "note": "[Compound 23b, Potassium 2-((4-(heptyloxy)benzyl)oxy)-6-hydroxybenzoate]", "values": [
      {"measurement": "effect on h-5-LOX activity (in words)", "setting": "[1]", "value": "no or little inhibition"}
    ]},
    {"smiles": "CCCCCCCCCOc1ccc(COc2cccc(O)c2C(=O)[O-])cc1.[K+]", "note": "[Compound 23c, Potassium 2-hydroxy-6-((4-(nonyloxy)benzyl)oxy)benzoate]", "values": [
      {"measurement": "effect on h-5-LOX activity (in words)", "setting": "[1]", "value": "no or little inhibition"}
    ]},
    {"smiles": "CC(C)CCCC(C)CCOc1ccc(COc2cccc(O)c2C(=O)[O-])cc1.[K+]", "note": "(stereo not drawn) [Compound 23d, Potassium 2-((4-((3,7-dimethyloctyl)oxy)benzyl)oxy)-6-hydroxybenzoate]", "values": [
      {"measurement": "Ki′ (dissociation constant of inhibitor to enzyme-substrate complex)", "setting": "[5]; linoleic acid conversion, mixed type inhibition model", "value": 140, "unit": "µM"},
      {"measurement": "type of modulation versus linoleic acid", "setting": "[5]; 100 μM ATP", "value": "mixed-type inhibition"},
      {"measurement": "Vmax^app", "setting": "[5]; versus linoleic acid, 25 μM 23d", "value": "1.84 ± 0.25", "unit": "µM/s"},
      {"measurement": "Vmax^app", "setting": "[5]; versus linoleic acid, 50 μM 23d", "value": "1.47 ± 0.16", "unit": "µM/s"},
      {"measurement": "modulation of h-5-LOX activity toward arachidonic acid", "setting": "[6]", "value": "no modulation; also recorded: no effect"}
    ]},
    {"smiles": "Oc1ccccc1-c1nc2ccccc2o1", "note": "[Compound 25, 2-(benzo[d]oxazol-2-yl)phenol]", "values": [
      {"measurement": "effect on h-5-LOX activity (in words)", "setting": "[1]", "value": "did not inhibit; also recorded: no inhibition"}
    ]},
    {"smiles": "CCCCC/C=C\\C/C=C\\CCCCCCCC(=O)O", "note": "[linoleic acid]", "values": [
      {"measurement": "Km", "setting": "[5]; read-out: Km of the substrate for h-5-LOX, no modulator", "value": 600, "unit": "µM"}
    ]}
  ]
}
